Calls of active or inactive are those of the source. The rule behind the calls is not given here.
Experiments:
Human adenovirus D37 [1] = experiment: Inhibition of [35S]labeled Human adenovirus type 37 virions binding to human corneal epithelial cells by liquid scintillation counting; format: functional, organism-based; conditions: Cornea, Epithelial cell
Summary of the method: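 ³⁵S-labeled Ad37 virions preincubated with ligand before being added to HCE cells. After incubation, unbound virions washed away and cell-associated radioactivity measured. Each run used a duplicate dilution series (2, 4, 8 and 16 mM), averaged from duplicates. Experiment repeated three times; large variation allowed only a rough activity estimate.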

Human adenovirus D37 [2] = experiment: Antiviral activity against Human adenovirus type 37 virions assessed as inhibition of viral infection in human corneal epithelial cells preincubated for 1 hr; format: functional, organism-based; conditions: Cornea, Epithelial cell
Summary of the method: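 Unlabeled Ad37 virions preincubated with a dilution series of ligand, then incubated with HCE cells. Unbound virions washed off; cell-associated virions allowed to infect. Infected cells stained with rabbit polyclonal anti-Ad37 serum and FITC-conjugated swine anti-rabbit IgG, then counted as fluorescent focus units under an immunofluorescence microscope. Duplicates within one experiment; experiment repeated twice.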

Row | Structure (SMILES) | Activity (Human adenovirus D37 [1]) | Activity (Human adenovirus D37 [2])
1 | CO[C@@]1(C(=O)O)C[C@H](O)[C@@H](NC(=O)OC(C)(C)C)[C@H]([C@H](O)[C@H](O)CO)O1 | inactive | 
2 | CO[C@@]1(C(=O)O)C[C@H](O)[C@@H](NC(=O)c2ccccc2)[C@H]([C@H](O)[C@H](O)CO)O1 | Active | inactive
3 | CCCC(=O)N[C@H]1[C@H]([C@H](O)[C@H](O)CO)O[C@](OC)(C(=O)O)C[C@@H]1O | inactive | inactive
4 | CCCCC(=O)N[C@H]1[C@H]([C@H](O)[C@H](O)CO)O[C@](OC)(C(=O)O)C[C@@H]1O | inactive | 
5 | CCC(=O)N[C@H]1[C@H]([C@H](O)[C@H](O)CO)O[C@](OC)(C(=O)O)C[C@@H]1O | Active | Dose-dependent effect
6 | CNC(=O)N[C@H]1[C@H]([C@H](O)[C@H](O)CO)O[C@](OC)(C(=O)O)C[C@@H]1O | inactive | 
7 | COC(=O)N[C@H]1[C@H]([C@H](O)[C@H](O)CO)O[C@](OC)(C(=O)O)C[C@@H]1O | Active | Dose-dependent effect
8 | CC(=O)N[C@H]1[C@H]([C@@H](O)[C@@H](O)CO)O[C@@](O)(C(=O)O)C[C@@H]1O | Active | Dose-dependent effect
9 | O=C(CO)N[C@H]1[C@H]([C@H](O)[C@H](O)CO)O[C@](O)(C(=O)O)C[C@@H]1O | inactive | 
10 | CO[C@@]1(C(=O)O)C[C@H](O)[C@@H](NC(=O)C(C)C)[C@H]([C@H](O)[C@H](O)CO)O1 | inactive | inactive

From ChEMBL document CHEMBL1136953, “Design, synthesis, and evaluation of N-acyl modified sialic acids as inhibitors of adenoviruses causing epidemic keratoconjunctivitis” (J Med Chem, 2009)
